From ChEMBL document CHEMBL1123325, “Isomer-dependent cytostatic activity of bis(1-aziridinyl)cyclophosphazenes” (1986)

Key:
Assay type in all cases: functional
L1210 [1] = experiment: In vitro inhibition dose (cytostatic activity) in L1210 mouse leukemia cells
L5178Y = experiment: In vitro lowest active dose (LAD) in L5178Y mouse lymphoma cells
L1210 [2] = experiment: Tested in vivo for 50% lethal dose in L1210 mouse leukemia cells
Mus musculus [3] = experiment: Compound was tested for percent median survival time of drug-treated mice over that of untreated control mice at dose of 20 mg/kg
Summary of the method: (§1)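 10^5 L1210 leukemia cells from in vitro suspension culture were injected into male (BALB/c × DBA/2)F1 (CDF1) mice as intraperitoneal leukemia. Dosing began 24 h later, with 5 mice per dose and 10 untreated controls. Survival times were recorded. The value is the median survival time of treated mice as a percent of untreated controls (T/C%), with 60-day long-term survivors noted.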

Mus musculus [4] = experiment: Tested for percent median survival time of drug-treated mice over that of untreated control mice at dose of 40 mg/kg; summary of the method: as §1
Mus musculus [5] = experiment: Compound was tested for percent median survival time of drug-treated mice over that of untreated control mice at dose of 900 mg/kg; summary of the method: as §1
Mus musculus [6] = experiment: Compound was tested for percent median survival time of drug-treated mice over that of untreated control mice at dose of 600 mg/kg; summary of the method: as §1
Mus musculus [7] = experiment: Compound was tested for percent median survival time of drug-treated mice over that of untreated control mice at dose of 160 mg/kg; summary of the method: as §1
Mus musculus [8] = experiment: Tested for percent median survival time of drug-treated mice over that of untreated control mice at dose of 200 mg/kg; summary of the method: as §1
Mus musculus [9] = experiment: Compound was tested for percent median survival time of drug-treated mice over that of untreated control mice at dose of 150 mg/kg; summary of the method: as §1
Mus musculus [10] = experiment: Compound was tested for percent median survival time of drug-treated mice over that of untreated control mice at dose of 80 mg/kg; summary of the method: as §1
Mus musculus [11] = experiment: Compound was tested for percent median survival time of drug-treated mice over that of untreated control mice at dose of 60 mg/kg; summary of the method: as §1
Mus musculus [12] = experiment: Compound was tested for percent median survival time of drug-treated mice over that of untreated control mice at dose of 120 mg/kg; summary of the method: as §1
Mus musculus [13] = experiment: Compound was tested for percent median survival time of drug-treated mice over that of untreated control mice at dose of 100 mg/kg; summary of the method: as §1
Mus musculus [14] = experiment: Compound was tested for percent median survival time of drug-treated mice over that of untreated control mice at dose of 300 mg/kg; summary of the method: as §1
Mus musculus [15] = experiment: Compound was tested for percent median survival time of drug-treated mice over that of untreated control mice at dose of 350 mg/kg; summary of the method: as §1
Mus musculus [16] = experiment: Compound was tested for percent median survival time of drug-treated mice over that of untreated control mice at dose of 70 mg/kg; summary of the method: as §1

Row | Structure (SMILES) | ID50 (L1210 [1]) [M l-1] | LAD (L5178Y) [M l-1] | LD50 (L1210 [2]) [mg/kg] | further results
1 | CN(C)P1(N(C)C)=N[P@](N(C)C)(N2CC2)=NP(N(C)C)(N(C)C)=N[P@](N(C)C)(N2CC2)=N1 | 5.5e-06 | 4e-06 |  | 
2 | C1CN1P1(N2CC2)=NP(N2CC2)(N2CC2)=NP(N2CC2)(N2CC2)=N1 | 2e-06 |  | 50 | T/C (Mus musculus [3]): 200%; T/C (Mus musculus [4]): 163%
3 | C1CN(P2(N3CCOCC3)=N[P@](N3CCOCC3)(N3CC3)=N[P@@](N3CCOCC3)(N3CC3)=N2)CCO1 | 2.47e-05 | 3e-05 | 800 | T/C (Mus musculus [5]): 163%; T/C (Mus musculus [6]): 163%
4 | CN(C)P1(N(C)C)=NP(N(C)C)(N(C)C)=NP(N(C)C)(N2CC2)=NP(N(C)C)(N(C)C)=N1 (stereo unspecified) | 1.21e-05 | 6.4e-05 |  | 
5 | C1CCN(P2(N3CCCC3)=NP(N3CC3)(N3CC3)=NP(N3CC3)(N3CC3)=N2)C1 | 2.7e-06 |  | 220 | T/C (Mus musculus [7]): 178%; T/C (Mus musculus [8]): 211%
6 | C1CN(P2(N3CCOCC3)=NP(N3CCOCC3)(N3CCOCC3)=NP(N3CC3)(N3CC3)=N2)CCO1 | 0.00013 | 0.00012 |  | 
7 | CNP1(NC)=NP(NC)(NC)=NP(N2CC2)(N2CC2)=NP(NC)(NC)=N1 | 6.5e-06 | 1.8e-05 |  | 
8 | C1CN(P2(N3CCOCC3)=NP(N3CCOCC3)(N3CCOCC3)=NP(N3CCOCC3)(N3CC3)=N2)CCO1 (stereo unspecified) | >0.00025 | >0.0003 |  | 
9 | C1CCN(P2(N3CCCCC3)=NP(N3CC3)(N3CC3)=NP(N3CC3)(N3CC3)=N2)CC1 | 3.6e-06 |  | 250 | T/C (Mus musculus [8]): 156%
10 | C1CN(P2(N3CCOCC3)=N[P@](N3CCOCC3)(N3CC3)=N[P@](N3CCOCC3)(N3CC3)=N2)CCO1 | 3.35e-05 | 6e-05 |  | 
11 | CNP1(NC)=N[P@@](NC)(N2CC2)=NP(NC)(NC)=N[P@@](NC)(N2CC2)=N1 | 4.6e-06 | 5e-07 | 200 | T/C (Mus musculus [8]): 213%; T/C (Mus musculus [9]): 200%
12 | CNP1(NC)=N[P@](NC)(N2CC2)=N[P@](NC)(N2CC2)=N1 | 5e-06 | 1e-06 | 70 | T/C (Mus musculus [10]): 175%; T/C (Mus musculus [4]): 250%; T/C (Mus musculus [11]): 275%
13 | CN(C)P1(N(C)C)=N[P@](N(C)C)(N2CC2)=NP(N(C)C)(N(C)C)=N[P@@](N(C)C)(N2CC2)=N1 | 7.5e-06 | 1e-06 | 150 | T/C (Mus musculus [7]): <100%; T/C (Mus musculus [12]): 125%
14 | CN(C)P1(N(C)C)=NP(N(C)C)(N(C)C)=NP(N2CC2)(N2CC2)=N1 | 1.95e-05 | 2e-05 |  | 
15 | CNP1(NC)=NP(NC)(NC)=N[P@@](NC)(N2CC2)=N[P@](NC)(N2CC2)=N1 | 1.8e-06 | 2e-06 | 100 | T/C (Mus musculus [10]): 263%; T/C (Mus musculus [4]): 238%; T/C (Mus musculus [13]): 213%; T/C (Mus musculus [11]): 275%
16 | CN(C)P1(N(C)C)=NP(N(C)C)(N(C)C)=NP(N2CC2)(N2CC2)=NP(N(C)C)(N(C)C)=N1 | 1.19e-05 | 2e-06 |  | 

Row | Structure (SMILES) | ID50 (L1210 [1]) [M l-1] | LAD (L5178Y) [M l-1] | LD50 (L1210 [2]) [mg/kg] | further results
17 | CNP1(NC)=NP(NC)(NC)=NP(NC)(N2CC2)=NP(NC)(NC)=N1 (stereo unspecified) | 5.69e-05 | 0.00015 |  | 
18 | CN(C)P1(N(C)C)=NP(N(C)C)(N(C)C)=N[P@@](N(C)C)(N2CC2)=N[P@](N(C)C)(N2CC2)=N1 | 6.6e-06 | 2e-06 |  | 
19 | C1CN([P@@]2(N3CC3)=NP(N3CC3)(N3CC3)=N[P@@](N3CCOCC3)(N3CC3)=N2)CCO1 | 4.7e-06 |  | 250 | T/C (Mus musculus [7]): 213%; T/C (Mus musculus [8]): 200%
20 | C1CCN(P2(N3CCCC3)=NP(N3CCCC3)(N3CCCC3)=NP(N3CC3)(N3CC3)=N2)C1 | 1.86e-05 | 4e-06 |  | 
21 | CN(C)P1(N(C)C)=N[P@@](N(C)C)(N2CC2)=N[P@](N(C)C)(N2CC2)=N1 | 2.9e-06 | 5e-07 |  | 
22 | C1CN(P2(N3CCOCC3)=NP(N3CC3)(N3CC3)=NP(N3CC3)(N3CC3)=N2)CCO1 | 5.8e-06 |  | 400 | T/C (Mus musculus [14]): 175%; T/C (Mus musculus [15]): 200%
23 | C1CCN(P2(N3CCCC3)=N[P@](N3CCCC3)(N3CC3)=N[P@](N3CCCC3)(N3CC3)=N2)C1 | 6.7e-06 | 1e-06 |  | 
24 | CN(C)P1(N(C)C)=N[P@](N(C)C)(N2CC2)=N[P@](N(C)C)(N2CC2)=N1 | 7.3e-06 | 5e-07 |  | 
25 | CCOC(=O)CNP1(NCC(=O)OCC)=NP(N2CC2)(N2CC2)=NP(N2CC2)(N2CC2)=N1 | 7.2e-06 |  | 170 | T/C (Mus musculus [12]): 125%; T/C (Mus musculus [9]): <100%
26 | C1CCN(P2(N3CCCC3)=NP(N3CCCC3)(N3CCCC3)=NP(N3CCCC3)(N3CC3)=N2)C1 (stereo unspecified) | 4.43e-05 | 1.2e-05 |  | 
27 | CN(C)P1(N(C)C)=NP(N(C)C)(N(C)C)=NP(N(C)C)(N2CC2)=N1 (stereo unspecified) | >0.00025 | >0.0003 |  | 
28 | C1CCN(P2(N3CC3)=NP(N3CC3)(N3CC3)=NP(N3CC3)(N3CC3)=N2)CC1 (stereo unspecified) | 1.5e-06 |  | 80 | T/C (Mus musculus [11]): 175%; T/C (Mus musculus [16]): 213%
29 | C1CCN(P2(N3CCCC3)=N[P@@](N3CCCC3)(N3CC3)=N[P@](N3CCCC3)(N3CC3)=N2)C1 | 4.8e-06 | 1e-06 |  | 
30 | CN[P@@]1(N)=NP(N2CC2)(N2CC2)=N[P@](N)(NC)=N1 | 5.05e-05 | 8e-06 |  | 
31 | CNP1(NC)=NP(NC)(NC)=NP(NC)(N2CC2)=N1 (stereo unspecified) | >0.00025 | 0.0002 | 800 | T/C (Mus musculus [5]): 225%; T/C (Mus musculus [6]): 175%
